PubChem BioAssay AID624467 (The Scripps Research Institute Molecular Screening Center, 2012)
About 3,600 (1%) of roughly 360,000 compounds were called active.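 How the source made its calls: active means activation above the mean activation of all test compounds in the run plus 3 SD (cut at about 38% in these data); inactive means the rest.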 The entries come from a sample that favours actives as a whole.

Target: Trace amine-associated receptor 1 (Homo sapiens) (UniProt Q96RJ0)
Experiment: human TAAR1 agonists, primary screen, Fluo-8 calcium fluorescence, CHO RD-HGA16 cells (AID 624467)
Conditions: CHO RD-HGA16 TAAR1, Fluo-8 calcium fluorescence; at 3 µM; stronger effect = higher value; vehicle wells 0%, saturating PEA agonist 100%
Procedure, shortened: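 Signal – calcium-sensitive Fluo-8 signal, excitation 470-495, emission 515-575 nm · System – RD-HGA16 (CHO) cells co-expressing Gα16 and hTAAR1 · Incubation – 17-24 h seeding, 75 min 37 °C dye, 30 min RT · Compound dosing – 3 µM single concentration · Repeats – no replicates (n 1)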

Sequence of Trace amine-associated receptor 1 (Homo sapiens) (Q96RJ0 whole entry, looked up): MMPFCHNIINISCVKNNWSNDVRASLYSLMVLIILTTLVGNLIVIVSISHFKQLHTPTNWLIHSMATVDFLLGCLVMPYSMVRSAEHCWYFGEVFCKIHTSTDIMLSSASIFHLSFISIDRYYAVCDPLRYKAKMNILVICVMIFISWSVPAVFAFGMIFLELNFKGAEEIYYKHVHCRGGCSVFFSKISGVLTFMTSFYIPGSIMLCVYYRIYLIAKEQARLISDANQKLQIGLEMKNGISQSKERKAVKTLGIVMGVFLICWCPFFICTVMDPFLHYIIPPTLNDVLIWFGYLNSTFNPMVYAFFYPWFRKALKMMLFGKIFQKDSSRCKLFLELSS

activation, inactive:
O=C(OCCOc1ccccc1F)c1cc(S(=O)(=O)N2CCOCC2)ccc1F 3.93%
Cc1cccc2cc(CN(Cc3nnnn3Cc3ccccc3)C3CCCC3)c(=O)[nH]c12 12%
O=C1CC(C(F)(F)C(F)(F)C(F)(F)C(F)(F)F)=Nc2ccccc2N1 -0.77%
COc1ccc(Cl)cc1C(=O)NNC(=O)c1nc2nc(C)cc(C)n2n1 -0.4%
CC(C)N(Cc1nnc(-c2ccccc2Br)o1)C(=O)c1cc(Cl)nc2ccccc12 4.53%
O=C(COC(=O)Cc1c[nH]c2ccccc12)NCCc1ccccc1 8.93%
O=S1(=O)c2c(cccc2N2CCCCC2)O[C@H](COCc2ccccc2)CN1C1CC1 -0.15%
COC(=O)Cc1nnn2c1[C@H](C)[C@H](c1ccccc1Br)OCC2 2.69%
CCCCCCCCN1C(=O)[C@@H](CC(=O)NCc2ccc(C)o2)C[C@@]2(C(=O)OC)C1=C[C@H](C(C)(C)C)O[C@@H]2C -1.18%
COc1ccc(NC(=O)N(C)C[C@@H]2OCCCC[C@@H](C)Oc3ccc(NC(=O)NC4CCCCC4)cc3C(=O)N([C@H](C)CO)C[C@@H]2C)cc1 0.43%
Cc1ccc(CNC(=O)Nc2nnc([C@H]3C[C@H](O)[C@@H](CO)O3)s2)cc1 0.94%
COc1ccc(C2/C=C\CN(CC(C)C)CC(=O)N2Cc2ccc(F)cc2)cc1 (stereo unspecified) -1.75%
C/C(CC(=O)Nc1cccc(C(F)(F)F)c1)=N\NC(=O)C(=O)NCC(C)C 4.66%
COc1ccccc1Cc1c(-c2ccc(Cl)cc2)nc2ccc(Cl)cn12 -1.69%
COc1ccccc1CNS(=O)(=O)c1c(C)[nH]c(C)c1C(=O)N1CCCCC1 0.59%
CC(C)CNc1cccc2c1S(=O)(=O)N[C@H](C)CO2 -0.59%
COc1ccc(NS(=O)(=O)c2cc3c(cc2C)N(C(C)=O)CCO3)cc1 1.33%
COC(=O)C1=C(C(=O)OC)C2C=C(C(C)C)C1C(=O)C2(C)O (stereo unspecified) 1.68%
COc1cc(OC)c(N2CC(C(=O)Nc3cc(Cl)ccc3N3CCOCC3)CC2=O)cc1Cl (stereo unspecified) 9.38%
CC(=O)N1Cc2cc(C(=O)NCc3cccc(F)c3)nc(-c3cccc(C4=CCCC4)c3)c2[C@H]1CCO 1.95%
COc1ccc(-c2c(C#Cc3ccccc3)c3ccccc3n2C)cc1 1.86%
Cn1cnc2c1c(=O)n(Cc1c(Cl)cccc1Cl)c(=O)n2C 1.55%
C/C(=N\NC(=O)CNC(=O)C(c1ccccc1)c1ccccc1)c1ccc(C)cc1 -0.46%
COC(=O)C1=C(C)N(Cc2ccc(C(F)(F)F)cc2)C(=NCc2ccccc2)NC1c1ccccc1C(F)(F)F (stereo unspecified) 5.43%
COc1ccccc1CNC(=O)c1ccc(CS(=O)(=O)c2ccccc2)o1 11.9%
C[C@H](O)[C@@H]1C(=O)N2CCc3c([nH]c4c(-c5ccc6c(c5)OCO6)cccc34)[C@@H]2C[C@@H]1N(C)C(=O)c1ccco1 14.6%
O=C(NCC(c1ccco1)N1CCc2ccccc2C1)c1ccccc1Cl (stereo unspecified) 12.4%
COC(=O)C1=C(C)NC(=S)NC1c1ccc(OC)cc1 (stereo unspecified) 1.73%
Cc1cc(OCCCC(=O)NCCN2C(=O)S/C(=C\c3cccnc3)C2=O)ccc1Cl 16.7%
Cc1nc(NC(=O)C(C)(C)C)sc1[N+](=O)[O-] 1.6%
CCC(C)C(CO)NC(=O)/C=C/[C@H]1O[C@@H](n2cnc3c(NC(=O)c4ccccc4)ncnc32)[C@H](O)[C@@H]1O (stereo partly specified) 2.69%
COc1ccc2nc3n(c(=O)c2c1)-c1ccc(Cl)cc1C(=O)NC3Cc1ccccc1 (stereo unspecified) 4.87%
COc1ccc(CNS(=O)(=O)c2cc(Br)ccc2Br)cc1 3.49%
CCOc1ccc(Cn2c(SCCCCC#N)nc3c2c(=O)n(C)c(=O)n3C)cc1OCC 17.1%
COc1cccc(CNC(=O)[C@H]2CCCN2C(=O)[C@H]2CCCN2C(=O)c2ccc(F)cc2)c1 -0.3%
CC(C)(C)Nc1c(N)c(=O)oc2ccccc12 9.39%
O=C(Nc1ccc2ccccc2c1)/C(=C\c1ccc2c(c1)OCO2)NC(=O)c1ccco1 -0.26%
OC[C@H]1O[C@@H](c2nc(-c3nc(-c4ccc(F)cc4)no3)cs2)[C@H](O)[C@@H](O)[C@H]1O 0.88%
C=CCN1C(=O)N(Cc2ccccc2)c2ccccc2S1(=O)=O 0.49%
CCC(C)NC(=O)/C=C/c1ccc(S(=O)(=O)NCc2ccco2)cc1 (stereo unspecified) 0.26%
Cc1cc(NCCc2c[nH]c3ccccc23)ccc1Oc1cccnc1 -0.68%
Cc1c(C(=O)NCc2ccc(C#N)cc2)sc(=O)n1Cc1ccc(C(=O)N(C)C)cc1 2.3%
COC(=O)Cc1nnn2c1[C@H](C)[C@H](c1ccccc1[N+](=O)[O-])OCC2 1.43%
CC(C)C(=O)Nc1nnc(SCC(=O)N2C(C)CCCC2C)s1 (stereo unspecified) 2.6%
CCOC(=O)C1=C(C(=O)OCC)C2N(Cc3ccc(C#N)cc3)c3ccccc3[C@@]23C[C@@H](C(=O)OC)N(S(=O)(=O)c2ccc(F)cc2)C3=N1 (stereo partly specified) -0.08%
O=C(c1cc(-c2cccc(O)c2)on1)N1CCc2ccccc2C1 31.8%
Cc1onc(-c2ccccc2)c1C(=O)N1CCN(S(=O)(=O)c2ccccc2C(F)(F)F)CC1 0.73%
FC(F)(F)c1ccc(-n2cn[nH]c2=S)cc1 0.73%
NC(=O)C1=C[C@@H](c2csc3ccccc23)C[C@@H](OCc2ccc(CO)cc2)O1 22.2%
CCOC(=O)N(C)c1c(CC)nc2c(OCc3ccccc3C(=O)OC)cccn12 0.97%
O=C(NNC(=S)Nc1ccc(Br)cc1Cl)c1ccco1 3.5%
CN(CCO)C(=O)c1nc[nH]c1C(=O)N(C)Cc1ccccc1 0.95%
COC(=O)C1=C(C)N(Cc2cccc(C(F)(F)F)c2)C(=NCc2ccccc2)NC1c1ccc(Cl)cc1 (stereo unspecified) 19.1%
CS(=O)(=O)N(CC(=O)N1CCc2ccccc2C1)c1ccc(Br)cc1 2.37%
O=P(O)(CP(=O)(c1ccccc1)c1ccccc1)c1ccccc1 12.7%
Cc1nc(C(=O)Nc2ccc(Cl)cc2)sc1C1(C)CC(c2ccccc2)=NO1 (stereo unspecified) 5.24%
Cn1ccsc1=NC(=O)c1cc(S(=O)(=O)N2CCOCC2)ccc1Cl 4.63%
O=C1CC(Sc2ncn[nH]2)C(=O)N1c1ccccc1 (stereo unspecified) 4.92%
CCOc1ccccc1C(=O)N1CCC[C@@H]1C(=O)N1CCC[C@H]1C(=O)NCc1ccccc1 -0.21%
O=C(COC(=O)c1cccc(Cl)c1)NC(=O)NCc1ccccc1 2.7%
COc1cccc(-c2cc(CNC(=O)[C@@H](Cc3ccccc3)NC(=O)[C@H]3O[C@@H](n4cnc(C(N)=O)n4)[C@H](O)[C@@H]3O)no2)c1 2.47%
O=C(C(=O)N1CCC(CNS(=O)(=O)Cc2ccccc2)CC1)c1cc2ccccc2o1 3.18%
NC(=O)COc1ccc(/C=N/NC(=O)C2CCCN2S(=O)(=O)c2ccc(Cl)cc2)cc1 (stereo unspecified) 5.15%
Cc1ccc2c(c1)N(S(=O)(=O)c1cc(-c3cc(C)no3)ccc1C)CCO2 0.2%
CCOC(=O)N1CCN(C(=O)C[C@H]2C[C@@]3(C(=O)OC)C(=C[C@H](C4CCCC4)O[C@@H]3C)N(Cc3ccccc3)C2=O)CC1 -1.14%
COc1cccc(CC(=O)N2CCN(C(=O)C(=O)c3cccc(C(F)(F)F)c3)CC2)c1 -0.34%
C[C@@H]1ON(C)[C@H]2C[C@H]3c4cc(N5CCOCC5)ccc4CCN3C[C@@H]12 2%
CCC(c1nnnn1C1CCCC1)N(Cc1cccs1)Cc1cc2cccc(C)c2[nH]c1=O (stereo unspecified) 2.02%
COC(=O)C1=C(C)N(Cc2cccc(C(F)(F)F)c2)C(=NCc2ccccc2)NC1c1ccccc1C(F)(F)F (stereo unspecified) 1.05%

activation, active:
c1ccc(-c2csc(N3CCc4ccccc4C3)n2)cc1 73%
Cc1ccc(NC(=O)CCN2CCc3ccccc3C2)cc1 88.5%
CC(C)(C)CC(=O)Nc1nc(C(N)Cc2ccc(C(F)(F)F)cc2)cs1 (stereo unspecified) 63.4%
Nc1c(NCCc2ccccc2)c2ccccc2oc1=O 88.1%
CN(C)CCCN(C(=O)c1ccc(S(=O)(=O)N2CCCCCC2)cc1)c1nc2ccc(Br)cc2s1 58.3%
O=C1CCCC(O)=C1C=NCCc1ccccc1 60.6%
CCN(CC)c1ccc2oc(=O)c(C)nc2c1 81%
COC(=O)c1[nH]c2cccc(C)c2c1NC(=O)CN1CCCc2ccccc21 38.2%
N#Cc1ccc(OCCCN2CCC(C(O)(c3ccccc3)c3ccccc3)CC2)c(F)c1 51%
O=Cc1c(NCCc2cccc(F)c2)c2ccccc2[nH]c1=O 72.1%
O=C(/C=C/[C@H]1O[C@@H](n2cnc3c(NC(=O)c4ccccc4)ncnc32)[C@H](O)[C@@H]1O)NCc1ccccc1 54.8%
C#CCOc1ccc(/C=C2/C(=O)NN(c3ccccc3)C2=O)cc1OC 52.3%
CCCn1c(O)c(CN2CCCC(C)C2)c(C)c(C#N)c1=O (stereo unspecified) 96.4%
CN1C(=O)c2cccc3c(N)ccc(c23)C1=O 119%
Nc1c(C(=O)c2cccs2)sc2nsc(SCCN3CCCCC3)c12 95.1%
CN(c1cccc(NC(=O)Nc2ccc(Cl)cc2)c1)S(C)(=O)=O 46.9%
CCC(c1nnnn1Cc1ccco1)N(CCc1ccccc1)Cc1cc2ccc(OC)cc2[nH]c1=O (stereo unspecified) 100%
